Assay [1] has as its system Staphylococcus aureus. Put plainly: Antibacterial activity against Staphylococcus aureus. It counts as functional.
The test system of assay [2] is Enterococcus faecium. Put plainly: Antibacterial activity against vancomycin-sensitive Enterococcus faecium isolate 987.
In assay [3] the test system is Enterococcus faecium. Put plainly: Antibacterial activity against vancomycin-resistant Enterococcus faecium isolate 820. It counts as functional. In a few lines: (§1)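 Wild-type and clinical E. faecium isolates were grown in Enterococcosal broth. Overnight stationary-phase cultures were diluted 1:1000 into fresh medium and incubated with two-fold compound dilutions (seven concentrations) overnight at 37 °C in 96-well plates. The MIC was recorded as the […], and values were rounded.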

Assay [4] relates to Enterococcus faecium. Put plainly: Antibacterial activity against vancomycin-resistant Enterococcus faecium isolate 449. It counts as functional. Summed up:
as §1

Assay [5] has as its system Staphylococcus aureus. The assay is described as follows: Antibacterial activity against vancomycin-sensitive Staphylococcus aureus ATCC 6538P. It counts as functional.
Assay [6] deals with Enterococcus faecium. Put plainly: Antibacterial activity against vancomycin-resistant Enterococcus faecium isolate 243. The assay is classed as functional. In a few lines:
as §1

Where [7] appears, read: Staphylococcus aureus, ATCC 6538P, read-out: MIC.
The mark [8] stands for this setting: Enterococcus faecium, isolate 243, read-out: MIC.

Values after ≈ are worked out from the molar mass of the structure shown. A value given as a limit tells only on which side of the number the result lay.

What is called MIC is the smallest concentration in the dilution series that meets the test's criterion for growth inhibition.

As for `C=CCc1cc2ccccc2c(-c2c(OC)c(CC(NC(C)=O)C(=O)N[C@H](CCCNC(=N)N)C(=O)N[C@@H](CC=C)C(=O)OC)cc3ccccc23)c1OC` (some centres undefined), the lowest concentration to inhibit growth against Staphylococcus aureus [1] (MIC) was 2 µM (≈ 1.5 µg/mL).

For the molecule `CN[C@H](CC(C)C)C(=O)N[C@H]1C(=O)N[C@@H](CC(N)=O)C(=O)N[C@H]2C(=O)N[C@H]3C(=O)N[C@H](C(=O)N[C@H](C(=O)O)c4cc(O)cc(O)c4-c4cc3ccc4O)[C@H](O)c3ccc(c(Cl)c3)Oc3cc2cc(c3O[C@@H]2O[C@H](CO)[C@@H](O)[C@H](O)[C@H]2O[C@H]2C[C@](C)(N)[C@H](O)[C@H](C)O2)Oc2ccc(cc2Cl)[C@H]1O` [VANCOMYCIN], the minimal inhibitory concentration (MIC) in the assay with Enterococcus faecium [2] was less than 1 µM; with Enterococcus faecium [3], greater than 86 µM; against Enterococcus faecium [4] it was 43 µM (≈ 62.3 µg/mL); with Staphylococcus aureus [5] (setting [7]), 1 µM (≈ 1.45 µg/mL); with Enterococcus faecium [6] (setting [8]), 1 µM (≈ 1.45 µg/mL).

Take `N=C(N)NCCC[C@@H](NC(=O)CCCOc1ccc2ccccc2c1-c1c(OCCCC(=O)N[C@H](CCCNC(=N)N)C(=O)OCc2ccccc2)ccc2ccccc12)C(=O)OCc1ccccc1` (stereo in doubt; 21): the minimum inhibitory concentration (MIC) with Enterococcus faecium [2] is 31 µM (≈ 29.5 µg/mL); with Enterococcus faecium [3] it was 31 µM (≈ 29.5 µg/mL); in the assay with Enterococcus faecium [4], 31 µM (≈ 29.5 µg/mL); in the assay on Staphylococcus aureus [5] (setting [7]) it was 2 µM (≈ 1.9 µg/mL); with Enterococcus faecium [6] (setting [8]), 61 µM (≈ 58 µg/mL).

`C=CCOc1ccc2ccccc2c1-c1c(OCC(=O)N[C@H](CCCCN)C(=O)N[C@H](CCCNC(=N)N)C(=O)N[C@@H](CC=C)C(=O)OCc2ccccc2)ccc2ccccc12` showed an MIC with Staphylococcus aureus [1] of 2 µM (≈ 1.71 µg/mL).

Turning to `COC(=O)[C@@H](CCCNC(=N)N)NC(=O)CCCOc1ccc2ccccc2c1-c1c(OCCCC(=O)N[C@H](CCCNC(=N)N)C(=O)OC)ccc2ccccc12`, the MIC is greater than 143 µM with Enterococcus faecium [3], greater than 143 µM against Enterococcus faecium [4] and 18 µM (≈ 14.4 µg/mL) in the assay on Staphylococcus aureus [5] (setting [7]).

`NCCCC[C@@H](NC(=O)CCCOc1ccc2ccccc2c1-c1c(OCCCC(=O)N[C@H](CCCCN)C(=O)OCc2ccccc2)ccc2ccccc12)C(=O)OCc1ccccc1`: the MIC against Enterococcus faecium [2] is 129 µM (≈ 115 µg/mL); against Enterococcus faecium [3] it was 65 µM (≈ 58.2 µg/mL); against Enterococcus faecium [4] it was 65 µM (≈ 58.2 µg/mL); in the assay on Staphylococcus aureus [5] (setting [7]), 4 µM (≈ 3.58 µg/mL); in the assay with Enterococcus faecium [6] (setting [8]), 129 µM (≈ 115 µg/mL).

`N=C(N)NCCC[C@@H](NC(=O)CCCOc1ccc2ccccc2c1-c1c(OCCCC(=O)N[C@H](CCCNC(=N)N)C(=O)OCc2ccccn2)ccc2ccccc12)C(=O)OCc1ccccn1`: the MIC in the assay on Enterococcus faecium [2] was greater than 122 µM; in the assay with Enterococcus faecium [3], greater than 122 µM; with Enterococcus faecium [4] it was greater than 122 µM; in the assay with Staphylococcus aureus [5] (setting [7]), 15 µM (≈ 14.3 µg/mL); in the assay with Enterococcus faecium [6] (setting [8]) it was greater than 122 µM.

Take `NCCCC[C@@H](NC(=O)CCCOc1ccc2ccccc2c1-c1c(OCCCC(=O)N[C@H](CCCCN)C(=O)OCc2ccccn2)ccc2ccccc12)C(=O)OCc1ccccn1`: the MIC in the assay on Enterococcus faecium [2] was greater than 129 µM; in the assay with Enterococcus faecium [3] it was greater than 129 µM; in the assay with Enterococcus faecium [4] it was greater than 129 µM; in the assay on Staphylococcus aureus [5] (setting [7]), 129 µM (≈ 116 µg/mL); with Enterococcus faecium [6] (setting [8]), greater than 129 µM.

In the case of `N=C(N)NCCCC[C@@H](NC(=O)CCCOc1ccc2ccccc2c1-c1c(OCCCC(=O)N[C@H](CCCCNC(=N)N)C(=O)OCc2ccccc2)ccc2ccccc12)C(=O)OCc1ccccc1`, the MIC worked out at 119 µM (≈ 117 µg/mL) in the assay on Enterococcus faecium [2]; 59 µM (≈ 57.8 µg/mL) against Enterococcus faecium [3]; 59 µM (≈ 57.8 µg/mL) in the assay with Enterococcus faecium [4]; 4 µM (≈ 3.92 µg/mL) in the assay on Staphylococcus aureus [5] (setting [7]); 59 µM (≈ 57.8 µg/mL) in the assay with Enterococcus faecium [6] (setting [8]).

For `N=C(N)NCCC[C@@H](NC(=O)CCCOc1ccc2ccccc2c1-c1c(OCCCC(=O)N[C@H](CCCNC(=N)N)C(=O)NCc2ccccc2)ccc2ccccc12)C(=O)NCc1ccccc1`, the MIC in the assay with Enterococcus faecium [2] is 122 µM (≈ 116 µg/mL); in the assay on Enterococcus faecium [3] it was 122 µM (≈ 116 µg/mL); in the assay on Enterococcus faecium [4], 61 µM (≈ 57.9 µg/mL); in the assay on Staphylococcus aureus [5] (setting [7]), 2 µM (≈ 1.9 µg/mL); in the assay on Enterococcus faecium [6] (setting [8]), 61 µM (≈ 57.9 µg/mL).

With `Cl.Cl.N=C(N)NCCC[C@@H](NC(=O)CCCOc1ccc2ccccc2c1-c1c(OCCCC(=O)N[C@H](CCCNC(=N)N)C(=O)OCc2ccccc2)ccc2ccccc12)C(=O)OCc1ccccc1` (stereo in doubt; 22), the values for the MIC with Staphylococcus aureus [5] and in the assay with Enterococcus faecium [6] were 4 µM and 31 µM, respectively.

Regarding `COC(=O)[C@@H](CCCCN)NC(=O)CCCOc1ccc2ccccc2c1-c1c(OCCCC(=O)N[C@H](CCCCN)C(=O)OC)ccc2ccccc12`, the MIC with Staphylococcus aureus [5] (setting [7]) was greater than 153 µM.

In the case of `N=C(N)NCCCC[C@@H](NC(=O)CCCOc1ccc2ccccc2c1-c1c(OCCCC(=O)N[C@H](CCCCNC(=N)N)C(=O)OCc2cccc3ccccc23)ccc2ccccc12)C(=O)OCc1cccc2ccccc12`, the MIC was greater than 108 µM against Enterococcus faecium [2]; 54 µM (≈ 58.3 µg/mL) with Enterococcus faecium [3]; 109 µM (≈ 118 µg/mL) in the assay with Enterococcus faecium [4]; 7 µM (≈ 7.56 µg/mL) in the assay on Staphylococcus aureus [5] (setting [7]); greater than 109 µM with Enterococcus faecium [6] (setting [8]).

With `C=CCOc1ccc2ccccc2c1-c1c(OCCCC(=O)N[C@H](CCCNC(=N)N)C(=O)OCc2ccccc2)ccc2ccccc12`, the lowest concentration to inhibit growth against Staphylococcus aureus [1] (MIC) was 5 µM (≈ 3.29 µg/mL).

Turning to `NCCCC[C@@H](NC(=O)CCCOc1ccc2ccccc2c1-c1c(OCCCC(=O)N[C@H](CCCCN)C(=O)OCc2cccc3ccccc23)ccc2ccccc12)C(=O)OCc1cccc2ccccc12`, the MIC in the assay with Enterococcus faecium [2] is 117 µM (≈ 116 µg/mL); in the assay on Enterococcus faecium [3], 59 µM (≈ 58.7 µg/mL); against Enterococcus faecium [4] it was 117 µM (≈ 116 µg/mL); in the assay with Staphylococcus aureus [5] (setting [7]), 7 µM (≈ 6.97 µg/mL); with Enterococcus faecium [6] (setting [8]) it was greater than 117 µM.

The record behind these values is ChEMBL document CHEMBL1817589, “Synthesis and antibacterial activity of C2-symmetric binaphthyl scaffolded amino acid derivatives” (2011).
